# Reference: ChEMBL document CHEMBL5046217, “Discovery of New Imidazo[2,1-b]thiazole Derivatives as Potent Pan-RAF Inhibitors with Promising In Vitro and In Vivo Anti-melanoma Activity” (J Med Chem, 2021)
# Key:
# UACC-62 [1] = experiment: Antiproliferative activity against human UACC-62 cells assessed as cell growth inhibition measured after 48 hrs by SRB assay; details: UACC-62, 48 h
# [2] = system: Panel breast (Carcinoma cell lines); experiment: Antiproliferative activity against human Panel breast (Carcinoma cell lines) assessed as cell growth inhibition measured after 48 hrs by SRB assay
# UACC-257 = experiment: Antiproliferative activity against human UACC-257 cells assessed as total growth inhibition measured after 48 hrs by SRB assay; details: UACC-257, 48 h
# UACC-62 [3] = experiment: Antiproliferative activity against human UACC-62 cells assessed as total growth inhibition measured after 48 hrs by SRB assay; details: UACC-62, 48 h
# [4] = target: Serine/threonine-protein kinase B-raf (Homo sapiens, UniProt P15056); experiment: Inhibition of human wild type BRAF using myelin basic protein as substrate in presence of [gamma-33P]ATP incubated for 40 mins by scintillation counting method
# How it was run: (§1)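 Radiometric kinase assay run at Reaction Biology. Kinase (5−10 mU) in 25 mM Tris pH 7.5, 0.02 mM EGTA, 10 mM magnesium acetate with 0.66 mg/mL myelin basic protein and [γ-33P]ATP at 1 μM ATP. Reaction started with Mg-ATP and run 40 min at room temperature, then stopped with 3% phosphoric acid. Spotted on P30 filtermat, washed, scintillation counted.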
# [5] = target: T1, Receptor-type tyrosine-protein kinase FLT3 (Homo sapiens, UniProt P36888); experiment: Inhibition of FLT3 (unknown origin) incubated for 1 hr by qPCR analysis
# T1 sequence (P36888 whole entry): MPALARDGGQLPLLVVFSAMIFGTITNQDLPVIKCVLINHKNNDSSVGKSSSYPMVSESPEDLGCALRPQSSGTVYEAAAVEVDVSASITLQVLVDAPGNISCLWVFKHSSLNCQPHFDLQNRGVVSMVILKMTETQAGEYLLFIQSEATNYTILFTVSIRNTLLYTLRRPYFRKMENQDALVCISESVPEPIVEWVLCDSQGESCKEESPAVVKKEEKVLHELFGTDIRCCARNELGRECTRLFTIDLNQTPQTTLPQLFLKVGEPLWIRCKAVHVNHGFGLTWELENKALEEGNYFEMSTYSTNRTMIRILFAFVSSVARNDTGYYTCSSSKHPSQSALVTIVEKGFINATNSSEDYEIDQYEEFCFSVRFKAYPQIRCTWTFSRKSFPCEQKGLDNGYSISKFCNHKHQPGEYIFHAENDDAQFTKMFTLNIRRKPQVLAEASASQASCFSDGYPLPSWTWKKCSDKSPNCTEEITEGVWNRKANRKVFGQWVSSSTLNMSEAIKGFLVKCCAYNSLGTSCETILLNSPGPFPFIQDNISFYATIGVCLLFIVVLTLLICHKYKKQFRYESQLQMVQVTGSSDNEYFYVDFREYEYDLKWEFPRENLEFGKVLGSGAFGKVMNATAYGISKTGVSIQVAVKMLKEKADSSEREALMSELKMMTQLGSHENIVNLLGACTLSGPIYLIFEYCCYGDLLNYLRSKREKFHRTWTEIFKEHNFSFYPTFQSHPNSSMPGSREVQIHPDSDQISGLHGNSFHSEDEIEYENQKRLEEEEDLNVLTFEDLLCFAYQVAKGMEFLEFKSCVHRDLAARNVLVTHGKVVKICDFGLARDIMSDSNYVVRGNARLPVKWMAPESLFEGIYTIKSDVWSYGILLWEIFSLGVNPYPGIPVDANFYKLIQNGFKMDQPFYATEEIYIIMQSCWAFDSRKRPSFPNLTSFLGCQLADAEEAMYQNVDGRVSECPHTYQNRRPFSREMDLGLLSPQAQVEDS
# How it was run: (§2)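 Competition binding assay. Kinases were either T7-phage-tagged (grown in an E. coli BL21-derived host) or expressed in HEK-293 cells and DNA-tagged. […] Bound kinase was eluted with non-biotinylated ligand and quantified by qPCR.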
# NSCLC [6] = experiment: Antiproliferative activity against human NSCLC cell line assessed as cell growth inhibition measured after 48 hrs by SRB assay
# [7] = target: Tyrosine-protein kinase ABL1 (Homo sapiens, UniProt P00519); experiment: Inhibition of ABL1 (unknown origin) incubated for 1 hr by qPCR analysis
# SK-MEL-28 [8] = experiment: Antiproliferative activity against human SK-MEL-28 cells assessed as total growth inhibition measured after 48 hrs by SRB assay; details: SK-MEL-28, 48 h
# [9] = Cytotoxicity against human BJ cells assessed as cell growth inhibition incubated for 48 hrs by MTT assay; assay type: toxicity, cell-based
# How it was run: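 BJ1 normal skin fibroblasts were seeded at 10 × 10³ cells/well with compound in triplicate wells and grown in DMEM-F12 at 37 °C, 5% CO₂, across an eight-point dilution series. Growth inhibition was calculated as (1 − T/C) × 100, and IC50 was taken from the dose–response curve.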
# [10] = target: Serine/threonine-protein kinase B-raf (Homo sapiens, UniProt P15056, V600E); experiment: Inhibition of human BRAF V600E mutant using myelin basic protein as substrate in presence of [gamma-33P]ATP incubated for 40 mins by scintillation counting method; how it was run: as §1
# MDA-MB-435 = experiment: Antiproliferative activity against human MDA-MB-435 cells assessed as total growth inhibition measured after 48 hrs by SRB assay; details: MDA-MB-435, 48 h
# SK-MEL-28 [11] = experiment: Antiproliferative activity against human SK-MEL-28 cells assessed as cell growth inhibition measured after 48 hrs by SRB assay; details: SK-MEL-28, 48 h
# Malme-3M [12] = experiment: Antiproliferative activity against human Malme-3M cells assessed as cell growth inhibition measured after 48 hrs by SRB assay
# [13] = target: RAF proto-oncogene serine/threonine-protein kinase (Homo sapiens, UniProt P04049); experiment: Inhibition of human wild type CRAF using myelin basic protein as substrate in presence of [gamma-33P]ATP incubated for 40 mins by scintillation counting method
# [14] = target: BDNF/NT-3 growth factors receptor (Homo sapiens, UniProt Q16620); experiment: Inhibition of NTRK2 (unknown origin) incubated for 1 hr by qPCR analysis
# [15] = target: Fibroblast growth factor receptor 1 (Homo sapiens, UniProt P11362); experiment: Inhibition of FGFR1 (unknown origin) incubated for 1 hr by qPCR analysis
# [16] = system: Panel melanoma (Carcinoma cell lines); experiment: cells; details: Homo sapiens, 48 h, read-out: INH
# [17] = target: Mitogen-activated protein kinase 8 (Homo sapiens, UniProt P45983); experiment: Inhibition of MAPK8 (unknown origin) incubated for 1 hr by qPCR analysis; how it was run: as §2
# NSCLC [18] = experiment: cells; details: Homo sapiens, 48 h, read-out: INH
# in vitro = details: human, BJ cells and Malme-3M cells
# [19] = system: Panel leukemia (Carcinoma cell lines); experiment: Antiproliferative activity against human Panel leukemia (Carcinoma cell lines) assessed as cell growth inhibition measured after 48 hrs by SRB assay
# [20] = system: Panel ovarian (Carcinoma cell lines); experiment: cells; details: Homo sapiens, 48 h, read-out: INH
# Malme-3M [21] = experiment: Antiproliferative activity against human Malme-3M cells assessed as total growth inhibition measured after 48 hrs by SRB assay
# LOX IMVI = experiment: Antiproliferative activity against human LOX IMVI cells assessed as total growth inhibition measured after 48 hrs by SRB assay
# Tyrosine-protein kinase ABL1, sequence (P00519 whole entry): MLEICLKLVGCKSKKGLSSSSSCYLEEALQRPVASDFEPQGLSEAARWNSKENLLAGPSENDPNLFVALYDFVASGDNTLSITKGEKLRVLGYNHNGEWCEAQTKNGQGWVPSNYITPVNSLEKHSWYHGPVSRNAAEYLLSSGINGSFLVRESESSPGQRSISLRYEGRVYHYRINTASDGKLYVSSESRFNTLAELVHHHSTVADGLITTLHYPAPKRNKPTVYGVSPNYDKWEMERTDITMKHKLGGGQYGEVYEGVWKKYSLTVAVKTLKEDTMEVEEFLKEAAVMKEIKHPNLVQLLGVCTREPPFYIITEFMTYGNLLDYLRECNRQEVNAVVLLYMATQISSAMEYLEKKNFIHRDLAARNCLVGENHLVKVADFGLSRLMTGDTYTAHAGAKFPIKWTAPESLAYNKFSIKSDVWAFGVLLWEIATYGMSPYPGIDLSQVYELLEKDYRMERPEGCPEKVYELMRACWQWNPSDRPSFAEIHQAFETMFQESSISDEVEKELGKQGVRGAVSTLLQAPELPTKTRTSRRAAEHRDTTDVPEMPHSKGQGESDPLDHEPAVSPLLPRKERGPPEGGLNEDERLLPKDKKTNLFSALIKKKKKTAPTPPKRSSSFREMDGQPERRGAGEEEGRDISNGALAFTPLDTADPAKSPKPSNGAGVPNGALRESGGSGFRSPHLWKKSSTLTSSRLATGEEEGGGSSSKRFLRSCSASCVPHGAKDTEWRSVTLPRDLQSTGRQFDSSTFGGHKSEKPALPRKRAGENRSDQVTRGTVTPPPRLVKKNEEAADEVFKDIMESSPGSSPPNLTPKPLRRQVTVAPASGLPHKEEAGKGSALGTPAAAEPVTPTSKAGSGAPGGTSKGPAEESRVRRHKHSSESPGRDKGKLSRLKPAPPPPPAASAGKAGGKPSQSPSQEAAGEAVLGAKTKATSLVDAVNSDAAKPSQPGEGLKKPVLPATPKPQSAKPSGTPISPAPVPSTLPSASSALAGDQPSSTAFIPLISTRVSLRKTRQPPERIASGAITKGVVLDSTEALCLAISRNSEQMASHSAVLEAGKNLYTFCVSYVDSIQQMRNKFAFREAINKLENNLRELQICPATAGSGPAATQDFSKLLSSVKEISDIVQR
# RAF proto-oncogene serine/threonine-protein kinase, sequence (P04049 whole entry): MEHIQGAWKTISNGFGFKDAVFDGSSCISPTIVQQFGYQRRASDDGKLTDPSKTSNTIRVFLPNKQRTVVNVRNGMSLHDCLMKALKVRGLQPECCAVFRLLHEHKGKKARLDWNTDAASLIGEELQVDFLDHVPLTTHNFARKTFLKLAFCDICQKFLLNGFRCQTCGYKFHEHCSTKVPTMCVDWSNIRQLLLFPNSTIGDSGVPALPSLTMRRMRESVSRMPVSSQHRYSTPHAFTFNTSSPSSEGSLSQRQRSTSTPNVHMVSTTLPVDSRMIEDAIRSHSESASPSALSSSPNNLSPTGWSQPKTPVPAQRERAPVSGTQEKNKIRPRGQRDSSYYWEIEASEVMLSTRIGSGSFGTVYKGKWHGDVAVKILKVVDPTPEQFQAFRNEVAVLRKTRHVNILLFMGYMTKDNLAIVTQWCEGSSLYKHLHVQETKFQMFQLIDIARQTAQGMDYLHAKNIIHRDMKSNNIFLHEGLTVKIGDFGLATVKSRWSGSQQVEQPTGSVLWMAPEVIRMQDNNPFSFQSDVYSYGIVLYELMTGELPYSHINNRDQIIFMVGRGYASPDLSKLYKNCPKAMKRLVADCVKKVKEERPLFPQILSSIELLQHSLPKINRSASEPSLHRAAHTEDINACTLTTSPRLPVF
# Serine/threonine-protein kinase B-raf (Homo sapiens, UniProt P15056), sequence (P15056 whole entry): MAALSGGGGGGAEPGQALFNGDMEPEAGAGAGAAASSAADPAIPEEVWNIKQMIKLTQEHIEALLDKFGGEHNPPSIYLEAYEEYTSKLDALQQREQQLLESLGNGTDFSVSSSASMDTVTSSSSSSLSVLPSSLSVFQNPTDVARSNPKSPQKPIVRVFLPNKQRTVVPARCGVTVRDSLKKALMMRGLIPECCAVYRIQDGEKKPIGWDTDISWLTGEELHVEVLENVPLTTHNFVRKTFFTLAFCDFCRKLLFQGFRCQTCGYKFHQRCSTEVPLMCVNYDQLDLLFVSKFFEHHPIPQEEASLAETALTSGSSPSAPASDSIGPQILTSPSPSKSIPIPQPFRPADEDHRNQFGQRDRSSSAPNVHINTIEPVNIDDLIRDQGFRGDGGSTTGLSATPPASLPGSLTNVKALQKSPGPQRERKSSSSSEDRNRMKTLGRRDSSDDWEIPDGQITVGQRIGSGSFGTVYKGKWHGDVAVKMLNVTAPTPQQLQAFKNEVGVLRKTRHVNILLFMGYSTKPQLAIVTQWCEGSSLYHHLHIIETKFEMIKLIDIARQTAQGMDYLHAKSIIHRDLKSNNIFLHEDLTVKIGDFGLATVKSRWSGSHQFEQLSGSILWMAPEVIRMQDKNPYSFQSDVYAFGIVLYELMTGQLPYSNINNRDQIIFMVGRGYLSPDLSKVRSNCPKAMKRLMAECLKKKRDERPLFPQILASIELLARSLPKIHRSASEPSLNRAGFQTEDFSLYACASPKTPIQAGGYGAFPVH
# Fibroblast growth factor receptor 1, sequence (P11362 whole entry): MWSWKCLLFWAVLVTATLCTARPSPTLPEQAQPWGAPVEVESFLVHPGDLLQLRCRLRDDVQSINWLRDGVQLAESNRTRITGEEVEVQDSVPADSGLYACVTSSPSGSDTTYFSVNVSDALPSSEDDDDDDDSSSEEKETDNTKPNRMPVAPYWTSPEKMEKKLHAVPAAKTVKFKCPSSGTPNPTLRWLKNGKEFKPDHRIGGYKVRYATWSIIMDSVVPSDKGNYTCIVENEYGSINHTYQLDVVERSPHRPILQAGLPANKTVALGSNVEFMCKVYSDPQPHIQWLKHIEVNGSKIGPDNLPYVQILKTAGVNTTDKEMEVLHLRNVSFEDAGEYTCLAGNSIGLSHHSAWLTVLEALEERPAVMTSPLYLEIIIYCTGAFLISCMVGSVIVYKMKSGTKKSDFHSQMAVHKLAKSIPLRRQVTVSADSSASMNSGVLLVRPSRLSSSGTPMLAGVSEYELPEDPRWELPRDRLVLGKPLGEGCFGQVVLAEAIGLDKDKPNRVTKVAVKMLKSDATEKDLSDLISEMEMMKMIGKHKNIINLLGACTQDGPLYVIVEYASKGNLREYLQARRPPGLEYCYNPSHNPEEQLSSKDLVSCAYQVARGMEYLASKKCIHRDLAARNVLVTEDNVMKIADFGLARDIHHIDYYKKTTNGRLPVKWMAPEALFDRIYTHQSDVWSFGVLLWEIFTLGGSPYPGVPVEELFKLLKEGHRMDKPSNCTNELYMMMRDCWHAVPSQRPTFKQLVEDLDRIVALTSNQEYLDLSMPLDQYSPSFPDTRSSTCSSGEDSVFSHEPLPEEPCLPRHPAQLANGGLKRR
# BDNF/NT-3 growth factors receptor, sequence (Q16620 whole entry): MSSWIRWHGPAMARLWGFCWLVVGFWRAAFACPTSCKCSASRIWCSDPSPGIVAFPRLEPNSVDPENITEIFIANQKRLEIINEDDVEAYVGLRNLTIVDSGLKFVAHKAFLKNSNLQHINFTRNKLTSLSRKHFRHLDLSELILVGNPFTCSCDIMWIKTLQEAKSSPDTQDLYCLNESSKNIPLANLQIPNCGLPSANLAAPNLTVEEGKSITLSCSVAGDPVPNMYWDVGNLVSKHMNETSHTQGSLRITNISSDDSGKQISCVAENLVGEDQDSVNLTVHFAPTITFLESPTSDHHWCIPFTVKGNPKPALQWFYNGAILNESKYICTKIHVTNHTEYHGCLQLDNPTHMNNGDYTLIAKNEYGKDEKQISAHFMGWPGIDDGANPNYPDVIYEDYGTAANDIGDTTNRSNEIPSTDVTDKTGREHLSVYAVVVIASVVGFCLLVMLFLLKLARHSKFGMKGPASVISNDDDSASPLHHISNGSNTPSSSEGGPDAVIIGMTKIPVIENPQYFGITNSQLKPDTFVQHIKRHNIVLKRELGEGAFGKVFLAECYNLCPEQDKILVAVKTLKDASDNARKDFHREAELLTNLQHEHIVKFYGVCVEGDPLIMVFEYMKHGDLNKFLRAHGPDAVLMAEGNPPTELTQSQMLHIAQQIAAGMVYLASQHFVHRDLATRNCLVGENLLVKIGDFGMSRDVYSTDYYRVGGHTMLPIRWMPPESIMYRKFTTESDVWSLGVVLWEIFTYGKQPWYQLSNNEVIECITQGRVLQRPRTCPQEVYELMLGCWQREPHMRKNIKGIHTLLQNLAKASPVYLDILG
# Serine/threonine-protein kinase B-raf (Homo sapiens, UniProt P15056, V600E), sequence (P15056 2-766 V600E limits assumed): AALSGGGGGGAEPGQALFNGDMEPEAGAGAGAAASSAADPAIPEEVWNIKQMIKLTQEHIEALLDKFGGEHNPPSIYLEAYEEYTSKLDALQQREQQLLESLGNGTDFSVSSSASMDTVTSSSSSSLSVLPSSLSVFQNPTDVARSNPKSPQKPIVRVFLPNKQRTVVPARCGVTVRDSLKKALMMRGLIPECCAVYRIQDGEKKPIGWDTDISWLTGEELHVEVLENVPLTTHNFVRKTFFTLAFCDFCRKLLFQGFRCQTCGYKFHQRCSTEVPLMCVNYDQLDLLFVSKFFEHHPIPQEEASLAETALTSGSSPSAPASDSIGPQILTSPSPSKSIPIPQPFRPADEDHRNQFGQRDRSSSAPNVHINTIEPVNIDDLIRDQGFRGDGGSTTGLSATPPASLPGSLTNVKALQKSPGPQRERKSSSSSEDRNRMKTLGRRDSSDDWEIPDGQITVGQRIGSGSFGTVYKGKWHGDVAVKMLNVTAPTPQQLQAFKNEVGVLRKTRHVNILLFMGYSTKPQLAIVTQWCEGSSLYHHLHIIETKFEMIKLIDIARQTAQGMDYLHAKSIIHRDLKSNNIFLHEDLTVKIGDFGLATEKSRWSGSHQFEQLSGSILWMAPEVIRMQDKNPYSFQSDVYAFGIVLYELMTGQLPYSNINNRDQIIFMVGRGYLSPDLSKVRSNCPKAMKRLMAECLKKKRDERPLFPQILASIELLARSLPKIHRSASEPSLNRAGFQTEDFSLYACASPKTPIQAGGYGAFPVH
structure (smiles),measurement,setting,value
O=S(=O)(NCCCNc1nccc(-c2c(-c3cccc(O)c3)nc3sccn23)n1)c1cccc(F)c1,IC50,UACC-62 [1],750 nM
same,IC50,[2],2410 nM
same,TGI,UACC-257,> 100000 nM
same,TGI,UACC-62 [3],2730 nM
same,IC50,[4],4.2 nM
same,IC50,[5],1480 nM
same,IC50,NSCLC [6],2550 nM
same,IC50,[7],13600 nM
same,TGI,SK-MEL-28 [8],6860 nM
same,IC50 at 48 h,[9],45200 nM
same,IC50,[10],0.98 nM
same,TGI,MDA-MB-435,6510 nM
same,IC50,SK-MEL-28 [11],2290 nM
same,IC50,Malme-3M [12],2600 nM
same,IC50,[13],5 nM
same,IC50,[14],10300 nM
same,IC50,[15],10600 nM
same,inhibition at 10 µM,[16],101%
same,IC50,[17],1870 nM
same,inhibition at 10 µM,NSCLC [18],83.1%
same,selectivity ratio,in vitro,17.4
same,IC50,[19],2040 nM
same,inhibition at 10 µM,[20],75%
same,TGI,Malme-3M [21],7860 nM
same,TGI,LOX IMVI,5820 nM
